One series deals with T1, Adenosine receptor A1 (Homo sapiens, UniProt P30542).
T1 sequence (P30542 whole entry): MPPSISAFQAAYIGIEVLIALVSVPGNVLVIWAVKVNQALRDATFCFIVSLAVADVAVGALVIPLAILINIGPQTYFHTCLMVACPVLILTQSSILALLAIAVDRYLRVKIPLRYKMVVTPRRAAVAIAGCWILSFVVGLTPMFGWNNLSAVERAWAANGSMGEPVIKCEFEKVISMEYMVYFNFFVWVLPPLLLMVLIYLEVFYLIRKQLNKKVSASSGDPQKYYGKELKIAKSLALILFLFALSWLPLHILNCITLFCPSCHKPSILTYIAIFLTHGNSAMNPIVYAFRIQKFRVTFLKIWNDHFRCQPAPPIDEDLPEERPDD
As to the kind of experiment: Displacement of [3H]CCPA from human adenosine A1 receptor expressed in CHO cell membranes by radioligand competition assay. Summed up: (§1)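 Membranes from stably transfected CHO cells were made by 1000 g, then 100 000g spins. hA1 used 1.0 nM [³H]CCPA in 50 mM Tris/HCl pH 7.4. hA3 used 1.0 nM [³H]HEMADO in 50 mM Tris/HCl, 10 mM MgCl2, 1 mM EDTA, pH 8.25. Ki from competition curves, each concentration tested three to five times in triplicate, mean ± S.E.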
A general note: Displacement assays read how much labelled ligand stays bound in the presence of the test substance.

Series [1] concerns the target T2, Adenosine receptor A2a (Homo sapiens, UniProt P29274). As to the kind of experiment: Displacement of [3H]NECA from human adenosine A2A receptor expressed in CHO cell membranes by radioligand competition assay.
In the next series the target is T3, Adenosine receptor A3 (Homo sapiens, UniProt P0DMS8).
T3 sequence (P0DMS8 whole entry): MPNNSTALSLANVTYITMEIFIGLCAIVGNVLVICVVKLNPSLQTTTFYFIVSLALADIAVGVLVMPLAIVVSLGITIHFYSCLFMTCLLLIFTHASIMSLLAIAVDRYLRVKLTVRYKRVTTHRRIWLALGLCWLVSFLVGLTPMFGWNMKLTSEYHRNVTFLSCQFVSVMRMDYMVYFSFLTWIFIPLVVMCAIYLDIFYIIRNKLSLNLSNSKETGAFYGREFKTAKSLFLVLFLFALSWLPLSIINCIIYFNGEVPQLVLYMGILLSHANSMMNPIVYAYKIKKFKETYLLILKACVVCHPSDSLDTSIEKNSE
The series can be described thus: Displacement of [3H]HEMADO from human adenosine A3 receptor expressed in CHO cell membranes by radioligand competition assay. Summed up: as §1

The next series concerns the target T4, Adenosine receptor A2b (Homo sapiens, UniProt P29275).
T4 sequence (P29275 whole entry): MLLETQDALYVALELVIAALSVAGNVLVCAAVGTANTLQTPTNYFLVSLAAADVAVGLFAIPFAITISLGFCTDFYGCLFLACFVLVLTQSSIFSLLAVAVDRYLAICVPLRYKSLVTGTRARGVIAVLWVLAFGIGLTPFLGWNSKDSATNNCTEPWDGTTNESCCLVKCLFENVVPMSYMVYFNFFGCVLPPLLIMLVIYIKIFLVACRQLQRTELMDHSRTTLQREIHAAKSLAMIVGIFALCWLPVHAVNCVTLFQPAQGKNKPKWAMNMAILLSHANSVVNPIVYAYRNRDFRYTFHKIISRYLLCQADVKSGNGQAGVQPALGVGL
The series can be described thus: Antagonist activity at human adenosine A2B receptor expressed in CHO cells assessed as inhibition of NECA-stimulated adenylyl cyclase activity by Glo-sensor cAMP assay. Type of series: functional, cell-based. Summed up: (§2)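 CHO cells stably expressing hA2A or hA2B AR and transiently the GloSensor cAMP biosensor. Cells were equilibrated 2 h at rt in CO2-independent medium with 3% v/v GloSensor reagent and 10% FBS. Compounds at graded concentrations were tested against NECA-induced cAMP rise; luminescence as % of maximal RLU. IC50 from nonlinear regression. Three to five runs in triplicate, mean ± S.E.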

The target in series [2] is T2, Adenosine receptor A2a. As to the kind of experiment: Antagonist activity at human adenosine A2A receptor expressed in CHO cells assessed as inhibition of NECA-stimulated adenylyl cyclase activity by Glo-sensor cAMP assay. Type of series: functional, cell-based. Summed up:
as §2

Series [3] has as its system Microglia. As to the kind of experiment: Neuroprotective activity against 10 uM Oxaliplatin-induced neurotoxicity in Sprague-Dawley rat microglia assessed as cell viability at 10 uM incubated fro 24 hrs by MTT assay (reference value: 33.2 +/- 1.3%). It is filed as functional.
Series [4] deals with Microglia. The series can be described thus: Neuroprotective activity against 30 uM Oxaliplatin-induced neurotoxicity in Sprague-Dawley rat microglia assessed as cell viability at 10 uM incubated fro 24 hrs by MTT assay (reference value: 19.1 +/- 0.8%). Type of series: functional. A general note: Formazan colour is commonly taken as a measure of viable cells.
In another series the test system is Mus musculus. The series can be described thus: Analgesic activity in CD1 albino mouse model of oxaliplatin-induced neuropathy hypersensitivity assessed as increase pain threshold at 10 to 30 mg/kg, po dosed from day 14 post oxaliplatin challenge and measured after 15 to 45 mins post dose by cold plate test. Type of series: functional, organism-based. The procedure, abridged: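 Male CD-1 mice (22–25 g) given oxaliplatin 2.4 mg kg⁻¹ i.p. in 5% glucose on days 1-2, 5-9 and 12-14; controls got vehicle. On day 14, compounds suspended in 1% carboxymethylcellulose were given once p.o. Cold plate held at 4 °C ± 1 °C; latency to first hind-paw licking/lifting recorded, 60 s cut-off. Mean ± SEM, two experimental sets; one-way ANOVA with Bonferroni.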

The target of series [5] is Adenosine receptor A2a (Rattus norvegicus, UniProt P30543). The series can be described thus: Displacement of [3H]NECA from rat adenosine A2A receptor expressed in CHO cell membranes by radioligand competition assay.
Chain of Adenosine receptor A2a (Rattus norvegicus, UniProt P30543) (P30543 whole entry): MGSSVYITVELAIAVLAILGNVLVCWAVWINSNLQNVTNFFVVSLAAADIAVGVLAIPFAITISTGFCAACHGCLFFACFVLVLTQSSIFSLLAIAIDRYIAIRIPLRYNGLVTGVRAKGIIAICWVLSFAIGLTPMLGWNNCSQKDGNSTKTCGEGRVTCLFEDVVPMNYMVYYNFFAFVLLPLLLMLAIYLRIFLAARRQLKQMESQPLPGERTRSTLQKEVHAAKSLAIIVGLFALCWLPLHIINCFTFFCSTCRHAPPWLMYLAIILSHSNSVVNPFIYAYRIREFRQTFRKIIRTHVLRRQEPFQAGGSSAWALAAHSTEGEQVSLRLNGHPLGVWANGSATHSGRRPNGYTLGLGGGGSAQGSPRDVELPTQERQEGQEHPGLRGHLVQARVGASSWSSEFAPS
Series [6] can be described thus: Half life in 50 mM Tris buffer. It is filed as physicochemical. Summed up:
(§3)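 Compounds incubated at 37 °C in 50 mM Tris buffer pH 7.4 or in pooled healthy-volunteer human plasma (stored -80 °C). Concentration followed over time by LC-MS/MS; t1/2 taken from the decay rate of ln(concentration) versus time. Half-lives above 240 min cannot be resolved and are given as ≥240. Ketoprofen ethyl ester served as plasma-activity reference.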

The nature of series [7]: Half life in human plasma. Type of series: ADME, cell-free. Summed up:
as §3

Each structure is given as a SMILES string. Activity calls are given as the source filed them.

T2 sequence (P29274 whole entry): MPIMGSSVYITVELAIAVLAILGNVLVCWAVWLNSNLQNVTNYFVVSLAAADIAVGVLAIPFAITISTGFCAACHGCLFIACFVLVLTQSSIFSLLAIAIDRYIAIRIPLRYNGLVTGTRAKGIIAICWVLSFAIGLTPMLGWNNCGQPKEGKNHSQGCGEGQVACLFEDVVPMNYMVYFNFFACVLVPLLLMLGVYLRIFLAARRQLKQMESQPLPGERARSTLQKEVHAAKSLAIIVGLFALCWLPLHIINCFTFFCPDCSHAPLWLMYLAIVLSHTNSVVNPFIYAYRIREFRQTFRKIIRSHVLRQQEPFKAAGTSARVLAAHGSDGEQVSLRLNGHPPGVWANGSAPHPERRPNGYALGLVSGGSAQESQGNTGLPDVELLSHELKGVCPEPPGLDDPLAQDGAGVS

For the molecule `Nc1nc(-c2ccc(NC(=O)CCCCC3CCSS3)cc2)cn2c(=O)n(-c3ccccc3)nc12` (configuration not stated), the Ki on Adenosine receptor A1 is 0.0084 µM; at Adenosine receptor A2a [1], 0.005 µM; at Adenosine receptor A3, over 30 µM. For the same molecule, the half-maximal inhibitory concentration (IC50) at Adenosine receptor A2b was over 30 µM.
Turning to `Nc1nc(-c2cc(O)c(O)c(O)c2)cn2c(=O)n(-c3ccccc3)nc12`, the Ki on Adenosine receptor A1 stood at 0.176 µM; at Adenosine receptor A2a [1] it was 0.0945 µM; on Adenosine receptor A3 it was 5.57 µM. Besides, the IC50 at Adenosine receptor A2b was 17.3 µM.
For `Nc1nc(-c2ccc3c(c2)OCO3)cn2c(=O)n(-c3ccccc3)nc12` the same measures were 0.013 µM, 0.0074 µM, 0.038 µM and over 30 µM.
In the case of `COc1c(C)cc(-c2cn3c(=O)n(-c4ccccc4)nc3c(N)n2)cc1C`, the Ki on Adenosine receptor A1 was determined as 0.0045 µM; on Adenosine receptor A2a [1], 0.00017 µM; on Adenosine receptor A3, 0.0086 µM. Further, the IC50 at Adenosine receptor A2b is over 30 µM.
For `NCCC(=O)Nc1ccc(-c2cn3c(=O)n(-c4ccccc4)nc3c(N)n2)cc1` the same measures were 0.479 µM, 0.00059 µM, 0.509 µM and 9.66 µM.
The matching figures for `Nc1ccc(-c2cn3c(=O)n(-c4ccccc4)nc3c(N)n2)cc1`: 0.0335 µM, 0.0229 µM, 0.254 µM and over 30 µM.
The matching figures for `NC(=O)COc1ccc(-c2cn3c(=O)n(-c4ccccc4)nc3c(N)n2)cc1`: 0.392 µM, 0.026 µM, 0.604 µM and over 30 µM.
In the case of `Cc1cc(-c2cn3c(=O)n(-c4ccccc4)nc3c(N)n2)cc(C)c1O`, the values for the Ki on Adenosine receptor A1, at Adenosine receptor A2a [1] and on Adenosine receptor A3 were 0.0213 µM, 0.0025 µM and 0.1 µM, respectively. Besides, the IC50 at Adenosine receptor A2b is over 30 µM.
Consider `COc1ccc(-c2cn3c(=O)n(-c4ccccc4)nc3c(N)n2)cc1OC`, for which the Ki at Adenosine receptor A1 was determined as 0.059 µM; on Adenosine receptor A2a [1], 0.0057 µM; on Adenosine receptor A3, 0.0801 µM. The IC50 at Adenosine receptor A2b is over 30 µM.
In the case of `N#CCOc1ccc(-c2cn3c(=O)n(-c4ccccc4)nc3c(N)n2)cc1`, the Ki at Adenosine receptor A1 is over 30 µM; on Adenosine receptor A2a [1], 0.0082 µM; at Adenosine receptor A3 it was over 30 µM; on Adenosine receptor A2a [5], 0.039 µM. The 50% inhibitory concentration (IC50) at Adenosine receptor A2b is over 30 µM; at Adenosine receptor A2a [2], 0.157 µM. Moreover, the Activity in the series with Microglia [3] is given as 48.7%; in the series on Microglia [4], 23%. Besides, in the series with Mus musculus, the result was Active. The half-life in [6] and in series [7] was at least 4 h in each case.
With `CC(C)(C)c1cc(C(=O)NCCOc2ccc(-c3cn4c(=O)n(-c5ccccc5)nc4c(N)n3)cc2)cc(C(C)(C)C)c1O`, the figures for the Ki on Adenosine receptor A1, at Adenosine receptor A2a [1] and at Adenosine receptor A3 were 13.7 µM, 14.8 µM and over 30 µM, respectively. On Adenosine receptor A2b, the IC50 is over 30 µM.
With `NCCOc1ccc(-c2cn3c(=O)n(-c4ccccc4)nc3c(N)n2)cc1`, the Ki at Adenosine receptor A1 amounted to 0.289 µM; on Adenosine receptor A2a [1] it was 0.0149 µM; on Adenosine receptor A3 it was 2.13 µM. Further, at Adenosine receptor A2b, the 50% inhibitory concentration (IC50) is over 30 µM.
Consider `CC(C)(C)c1cc(-c2cn3c(=O)n(-c4ccccc4)nc3c(N)n2)ccc1O`, for which the figures for the inhibition constant (Ki) on Adenosine receptor A1, at Adenosine receptor A2a [1] and on Adenosine receptor A3 were over 30 µM, 0.0085 µM and over 30 µM, respectively. The IC50 at Adenosine receptor A2b was over 30 µM; at Adenosine receptor A2a [2], 0.179 µM. Further, the values for the Activity in the series with Microglia [3] and in the series with Microglia [4] were 46.4% and 28.6%, respectively. Also, the half-life is at least 4 h in series [6] and 2.03 h in series [7].
As to `COc1cc(-c2cn3c(=O)n(-c4ccccc4)nc3c(N)n2)cc(OC)c1OC`, the Ki at Adenosine receptor A1 was found to be 0.055 µM; at Adenosine receptor A2a [1] it was 0.0035 µM; at Adenosine receptor A3, 0.214 µM. In addition, the 50% inhibitory concentration (IC50) at Adenosine receptor A2b is over 30 µM.
For `COc1cc(O)ccc1-c1cn2c(=O)n(-c3ccccc3)nc2c(N)n1`, the Ki on Adenosine receptor A1 is 0.0297 µM; at Adenosine receptor A2a [1], 0.0168 µM; at Adenosine receptor A3, 11.1 µM. Besides, the IC50 on Adenosine receptor A2b is over 30 µM.
For `Nc1nc(-c2ccc(O)c(O)c2)cn2c(=O)n(-c3ccccc3)nc12` the same measures were 0.0426 µM, 0.0052 µM, 0.95 µM and over 30 µM.
Turning to `COc1c(C(C)(C)C)cc(-c2cn3c(=O)n(-c4ccccc4)nc3c(N)n2)cc1C(C)(C)C`, the Ki is 0.108 µM on Adenosine receptor A1, 0.142 µM at Adenosine receptor A2a [1] and over 30 µM on Adenosine receptor A3. The IC50 on Adenosine receptor A2b was over 30 µM.
For `COc1ccc(-c2cn3c(=O)n(-c4ccccc4)nc3c(N)n2)c(OC)c1`, the Ki on Adenosine receptor A1 turned out to be 0.028 µM; at Adenosine receptor A2a [1], 0.0024 µM; at Adenosine receptor A3 it was 0.118 µM. The IC50 on Adenosine receptor A2b is over 30 µM.
Regarding `C=CC(=O)Nc1ccc(-c2cn3c(=O)n(-c4ccccc4)nc3c(N)n2)cc1`, the figures for the inhibition constant (Ki) on Adenosine receptor A1, on Adenosine receptor A2a [1] and on Adenosine receptor A3 were 0.263 µM, 0.0018 µM and over 30 µM, respectively. Further, the IC50 on Adenosine receptor A2b was over 30 µM.
As for `Nc1nc(-c2ccc(NC(=O)CCNC(=O)CCCCC3CCSS3)cc2)cn2c(=O)n(-c3ccccc3)nc12` (configuration not stated), the inhibition constant (Ki) was 1.36 µM on Adenosine receptor A1, 0.0364 µM on Adenosine receptor A2a [1] and over 30 µM on Adenosine receptor A3. Also, the IC50 on Adenosine receptor A2b was over 30 µM; at Adenosine receptor A2a [2] it was 0.296 µM. For the same molecule, the Activity with Microglia [3] was 38.9%; with Microglia [4] it was 18.3%. For the same molecule, the half-life in series [6] is at least 4 h; in series [7], 0.683 h.

In general, Ki refers to the equilibrium dissociation constant of an inhibitor or competing ligand from its target. As a reminder, the IC50 is the concentration needed to halve the response being measured. As usually defined, the half-life is the time in which the quantity being followed falls by half. High values mean slow decline, low ones rapid decline.

The values are drawn from ChEMBL document CHEMBL4321802, “Antioxidant-Conjugated 1,2,4-Triazolo[4,3-a]pyrazin-3-one Derivatives: Highly Potent and Selective Human A2A Adenosine Receptor Antagonists Possessing Protective Efficacy in Neuropathic Pain” (J Med Chem, 2019).
